Data from ChEMBL document CHEMBL1133745, “Indeno[1,2-b]pyrazin-2,3-diones: a new class of antagonists at the glycine site of the NMDA receptor with potent in vivo activity” (J Med Chem, 2000).

Legend:
Mus musculus [1] = assay: Compound was tested in vivo (intra peritoneally) in the mouse maximal electroshock convulsion test; assay type: functional
Procedure, shortened: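 CD1 mice (Charles River); tonic convulsions induced by maximal electroshock. Most compounds tested in a single run; test variability estimated at about 12%.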

Glutamate NMDA receptor = assay: Displacement of [3H]dichlorokynurenate ([3H]-DCKA) from N-methyl-D-aspartate glutamate receptor 1 in rat cortical membranes; assay type: cell membranes, Membrane
[2] = biological target: Glutamate receptor ionotropic, AMPA (Rattus norvegicus, UniProt P19490+P19491+P19492+P19493); assay: Displacement of [3H]-AMPA from Ionotropic glutamate receptor AMPA of rat cortical membranes; assay type: cell membranes, Membrane
Mus musculus [3] = assay: Compound was tested in vivo (intravenously) activity in the mouse maximal electroshock convulsion test; assay type: functional; details: iv
Mus musculus [4] = assay: Compound was tested in vivo (intra peritoneally) with probenecid in the mouse maximal electroshock convulsion test; assay type: functional
Procedure, shortened: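 Maximal electroshock in CD1 mice, scoring tonic convulsions. Animals were pretreated with probenecid 200 mg/kg ip, and the compound was given ip 30 min before shock. ED50 in mg/kg ip.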

Mus musculus [5] = assay: Compound was tested in vivo (intraperitoneally) with probenecid in the mouse maximal electroshock convulsion test

Structure (SMILES)	ED50 (Mus musculus [1]; Mus musculus, read-out: ED50) [mg/kg]	IC50 (Glutamate NMDA receptor) [nM]	IC50 [2] [nM]	ED50 (Mus musculus [1]) [mg/kg]	ED50 (Mus musculus [3]) [mg/kg]	ED50 (Mus musculus [4]) [mg/kg]	ED50 (Mus musculus [5]) [mg/kg]
CC1(CC(=O)O)c2nc(O)c(O)nc2-c2cc(Cl)cc(Cl)c21 (stereo not drawn)	> 80	24	187	–	–	–	–
CC1(CC(=O)O)c2ccc(Cl)cc2-c2nc(O)c(O)nc21 (single isomer, unassigned; (-))	–	5	10000	4.5	2	–	–
CCCC1(CC(=O)O)c2ccc(Cl)cc2-c2nc(O)c(O)nc21 (stereo not drawn)	1.8	21	7000	–	–	–	–
CC1(CC(=O)O)c2ccccc2-c2nc(O)c(O)nc21 (stereo not drawn)	65	21	4600	–	–	2.7	–
CC1(CC(=O)O)c2cc(Cl)c(Cl)cc2-c2nc(O)c(O)nc21 (stereo not drawn)	> 80	140	1800	–	–	–	–
Cc1ccc2c(c1)-c1nc(O)c(O)nc1C2(C)CC(=O)O (stereo not drawn)	23	12	4500	–	–	–	–
CC1(CC(=O)O)c2ccc(OC(F)(F)F)cc2-c2nc(O)c(O)nc21 (stereo not drawn)	–	4300	> 10000	–	–	–	–
CC1(CC(=O)O)c2ccc(Cl)cc2-c2nc(O)c(O)nc21 (stereo in doubt; 10i)	–	28	2100	6.8	–	–	1.8
CC1(CC(=O)O)c2ccc(Cl)c(Cl)c2-c2nc(O)c(O)nc21 (stereo not drawn)	> 80	2550	> 10000	–	–	–	–
O=c1[nH]c2cc(Cl)c(Cl)c([N+](=O)[O-])c2[nH]c1=O [LICOSTINEL]	22.5	4	766	–	–	–	–
O=C(O)C1Nc2cc(Cl)cc(Cl)c2S(=O)(=O)N1Cc1cccc(Br)c1 (stereo not drawn)	–	8.3	> 10000	–	–	–	–
CC1(CC(=O)O)c2ccc(Cl)cc2-c2nc(O)c(O)nc21 (single isomer, unassigned; (+))	–	44	1000	>80	–	–	–
CC1(CC(=O)O)c2nc(O)c(O)nc2-c2cccc(Cl)c21 (stereo not drawn)	80	79	423	–	–	–	–
CC1(CC(=O)O)c2ccc(F)cc2-c2nc(O)c(O)nc21 (stereo not drawn)	> 80	15	1280	–	–	–	–
